# ABCG2 inh = blocks JC-1 efflux by human ABCG2 transporter; AID 1325; IgMXP3 cells, flow cytometry; actives 0.1% (n = 190,000); Q9UNQ0; inhibition, % at 6.6 µM;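 active = inhibition above 80%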
# Target sequence (Q9UNQ0 whole entry, looked up): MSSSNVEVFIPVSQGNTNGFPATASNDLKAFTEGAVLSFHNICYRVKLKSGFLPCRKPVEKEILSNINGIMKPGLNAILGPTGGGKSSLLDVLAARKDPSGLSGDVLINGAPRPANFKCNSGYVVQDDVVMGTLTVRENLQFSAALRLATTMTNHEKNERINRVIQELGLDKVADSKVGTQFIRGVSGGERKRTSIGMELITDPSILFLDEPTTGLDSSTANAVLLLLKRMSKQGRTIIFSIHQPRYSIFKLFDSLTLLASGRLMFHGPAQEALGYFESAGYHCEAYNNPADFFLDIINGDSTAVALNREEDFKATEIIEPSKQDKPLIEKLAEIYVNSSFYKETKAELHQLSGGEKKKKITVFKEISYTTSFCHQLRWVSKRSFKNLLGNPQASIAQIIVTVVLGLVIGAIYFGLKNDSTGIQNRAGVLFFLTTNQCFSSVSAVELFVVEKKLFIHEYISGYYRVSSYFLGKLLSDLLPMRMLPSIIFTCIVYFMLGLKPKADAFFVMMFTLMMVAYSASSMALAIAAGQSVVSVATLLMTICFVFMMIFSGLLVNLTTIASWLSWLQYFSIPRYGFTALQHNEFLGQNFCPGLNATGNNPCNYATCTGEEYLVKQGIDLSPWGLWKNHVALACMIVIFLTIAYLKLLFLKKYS
#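 System: two drug-resistant human cell lines, ABCG2 and ABCB1; controls: nicardipine high and DMSO low controls; times: 10 min exposure at 25 °C with rotation, no wash; detection: flow cytometry of retained JC-1 fluorescence; read-out basis: percent efflux inhibition, scaled nicardipine 100% to DMSO 0%; doses: one concentration, 6.6 µM final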
# FLuc stim CS = affects firefly luciferase, flagging false hits in luciferase stimulation screens; P08659; ATPlite luciferase biochemical, luminescence, 10 min; 0 = ATP-free wells, 1 = DMSO control; activation factor at 10 µM; 200,000 tested, under 10 active; AID 1027;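 active = luciferase activation factor, scaled between plate controls, of at least 2 with compound at 10 µM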
#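 assay system = Luciferase/luciferin detection reagent, cell-free biochemical luciferase assay | also added = ATP substrate | times = 10 min post-reagent at room temperature | measured by = luminescence from luciferase reaction | measure = luciferase activation, seen as luminescence increase over controls | benchmarks = low control with PBS replacing ATP, high control enzyme plus ATP without compound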
# DTT redox prof = compounds producing H2O2 with reducing agent – biochemical, NIH compound library profiling, artefact control for MLSCN library redox annotation, primary screen; DTT-dependent redox cycling H2O2, phenol red/HRP absorbance; 100% = 100 µM peroxide control, 0% = buffer; actives 0.03% (n = 200,000); AID 878; activation, % at 10 µM;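 active = activation of at least 50% relative to the plate's high and low controls in the primary single-dose screen; inactive = activation below 50%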;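 note: compound incubated with DTT at 0.8 mM final as the reducing agent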
# FLuc inh counter = Photinus pyralis luciferase inhibition counter-screen; P08659; inhibition, % at 10 µM; ATPLite firefly luciferase biochemical luminescence, 10 min; actives 1.5% (n = 200,000);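 active = inhibition above about 50% when tested at 10 µM, limit read from the data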
# Measles CPE = protection of cells from measles virus; Measles virus-infected cells, CPE protection, absorbance; AID 841; actives 1.5% (n = 140,000); protection (pct of control), % at 4 µM; in the data active = protection mostly above about 24%, no sharp cut-off; inactive = mostly below about 26%
# ABCB1 block = human ABCB1 inhibition, ABCG2 as counter-screen; AID 1326; CCRF-Adr cells, JC-1 efflux, flow cytometry; inhibition, % at 6.6 µM; P08183; actives 0.067% (n = 190,000); in the data active = inhibition above about 40%;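 note: higher value means more JC-1 retained so stronger ABCB1 efflux block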
# Hits are given with their value; - = inactive; . = not tested or not shown. Sampled rows, rich in hits. Any-hit rate of the full collection: about 2.7%.
SMILES,ABCG2 inh,FLuc stim CS,DTT redox prof,FLuc inh counter,Measles CPE,ABCB1 block
COc1ccc(-n2c(CNC(=O)c3ccc(S(=O)(=O)N4CCCC4)cc3)n[nH]c2=S)cc1,-,-,-,-,-,-
c1cncc(CSc2ccc(-c3ccc4c(c3)OCO4)nn2)c1,-,-,-,53,.,-
O=C(O)/C=C/C(=O)NC1CCC(CC2CCC(NC(=O)/C=C/C(=O)O)CC2)CC1 (configuration not stated),-,-,-,-,.,-
COc1ccccc1CNC(=O)C1CC(c2ccccc2[N+](=O)[O-])=NO1 (configuration not stated),-,-,-,-,-,-
O=C(COC(=O)c1ccco1)Nc1ccc2c(c1)OCCO2,-,-,-,69,-,-
Cc1ccc2c(c1)nnn2C1CCN(CC(=O)NNC(=O)c2ccco2)CC1,-,-,-,-,.,-
c1ccc(-c2ccccn2)nc1,-,-,-,-,-,-
CC1Nc2nc(NC(=O)C(C)(C)C)[nH]c(=O)c2N(C)C1C (configuration not stated),-,-,-,-,73,-
CCOC(=O)c1cc(C(=O)OCC)cc(-n2cc(O)c(C(=O)OCC)n2)c1,-,-,-,-,-,-
CN(C)c1ccc(C=C(c2nnnn2-c2ccccc2)c2nnnn2-c2ccccc2)cc1,-,-,-,-,23,-
C=CCOC(=O)C1=C[C@@H](c2coc3ccccc3c2=O)C[C@@H](OCc2ccc(CO)cc2)O1,-,-,-,-,.,-
Cn1c(=O)[nH]c(NC2CCCCC2)c(N=O)c1=O,-,-,-,-,40.8,-
CCCCc1ccc(-c2ccc(C)cc2O)nc1,-,-,-,75,-,-
CCOC(=O)c1c(N)sc(C(=O)Nc2ccc3c(c2)OCO3)c1C,-,-,-,90.5,-,-
Cc1ccc(C)c(-n2c(Cc3cccs3)n[nH]c2=S)c1,-,-,-,-,-,-
CC(=O)Nc1ccc(S(=O)(=O)NNC(=O)COc2cc(C)ccc2C(C)C)cc1,-,-,-,-,54.0,-
O=c1[nH]c(C2CCCN(S(=O)(=O)c3ccc(F)cc3)C2)nc2c1nnn2Cc1ccccc1 (configuration not stated),-,-,-,-,-,-
O=C(/C=C/c1ccc(Cl)c([N+](=O)[O-])c1)Nc1cccnc1,-,-,-,-,44,-
C(=N\c1nc2ccccc2[nH]1)/c1cccs1,-,-,-,71,-,-
CC(=O)c1cnn(-c2cc(Oc3cccc(C)c3)ncn2)c1C,-,-,-,-,51,-
COc1ccccc1OCC(=O)Nc1ccccn1,-,-,-,71.0,-,-
c1ccc(-c2ccc(-c3ccccn3)nn2)nc1,-,-,-,59.7,-,-
Cc1nc(NC(=S)NC(=O)c2cccs2)ccc1Br,-,-,-,58,-,-
C/C(=N\NC(=O)CSCc1ccc([N+](=O)[O-])cc1)c1cccc(Br)c1,-,-,-,-,35.4,-
CCOc1ccc(NC(=O)c2nsc(Cl)c2Cl)cc1,-,-,-,50.7,.,-
SMILES,ABCG2 inh,FLuc stim CS,DTT redox prof,FLuc inh counter,Measles CPE,ABCB1 block
Cc1cnc(C(=O)NCCc2ccc(S(=O)(=O)NC(=O)NC3CCCCC3)cc2)cn1,.,-,-,-,84.4,.
CNc1sc(C(=O)c2ccccc2F)c(N)c1-c1nc2ccccc2s1,-,-,-,-,-,-
COc1ccc(OC)c(N=C(N)N=C(N)N)c1,-,-,-,-,.,-
Cc1ccnc(NC(=O)c2ccc(N3C(=O)CCC3=O)cc2)c1,-,-,-,78.6,-,-
COc1ccc([N+](=O)[O-])cc1NC(=O)COC(=O)Cc1cc(OC)c(OC)c(OC)c1,-,-,-,-,-,-
CCN=C1S/C(=C\c2ccc(N3CCOCC3)cc2C)C(=O)N1CC,-,-,-,-,-,.
COc1cccc(C(=O)Nc2ccc(NC(=O)C(C)(C)C)cn2)c1,-,-,-,88,-,-
O=C(Nc1ccc2oc(Cc3ccc(Cl)cc3)nc2c1)c1cccnc1,-,-,-,-,-,-
CC1=CC(C)(C)N(C(=O)CSc2nnc(-c3ccc(C)cc3)o2)c2ccc(C)cc21,-,-,-,-,-,-
Cc1sc(NC(=O)c2ccco2)c(C(c2cccnc2)N2CCN(CCO)CC2)c1C (configuration not stated),-,-,-,-,.,-
CC1(C)CC(=O)C=C(NNC(=O)c2ccccc2O)C1,-,-,-,91,-,-
Cc1cc(C(=O)COC(=O)C2=NNC(=O)CC2)c(C)n1-c1ccccc1,-,-,-,64,-,-
COC(=O)c1ccc(/C=C(\C#N)c2ccccn2)cc1,-,-,-,73.1,.,-
CCc1cc(C(=O)OC)c(NC(=O)C2CC(=O)NN2Cc2ccccc2)s1 (configuration not stated),-,-,-,-,23,-
COCc1nnc(NC(=O)CSc2ccc(C)cc2)s1,-,-,-,-,23,-
O=C(COc1ccccc1Cl)Nc1ccc(Cl)cn1,-,-,-,68.8,-,-
O=C(Nc1ccccc1)c1ccc2c(c1)OCCO2,-,-,-,64.9,-,-
O=C(COC(=O)c1c(Cl)ccc(Cl)c1Cl)NC(=O)NCc1ccccc1,-,-,-,-,-,-
CN(Cc1ccccc1)Cc1nc2c(c(=O)n(C)c(=O)n2C)n1Cc1ccccc1Cl,-,-,-,-,52.8,-
CCOC(=O)CNNC(=O)Nc1ccc(Cl)c(Cl)c1,-,-,-,-,21,.
Cc1ccc(-c2csc(NC(=S)NC(=O)c3cccs3)n2)cc1,-,-,-,-,-,-
O=C1S/C(=C\c2ccc(N3CCOCC3)o2)C(=O)N1Cc1c(F)cccc1Cl,132,-,-,-,-,-
COC(=O)C1=C(SC)N(c2ccc(OC)cc2)C(c2ccccc2)CC1=O (configuration not stated),-,-,-,-,-,-
C/C(=N/NC(=O)c1cc(-c2ccc(Br)s2)[nH]n1)c1ccco1,-,-,-,-,.,-
COc1ccc(N=CC2=C(O)c3ccccc3C2=O)c(OC)c1,-,-,-,95.2,-,-
SMILES,ABCG2 inh,FLuc stim CS,DTT redox prof,FLuc inh counter,Measles CPE,ABCB1 block
O=C(CCCNC(=O)/C(=C/c1ccc(F)cc1)NC(=O)c1ccccc1)OCc1ccccc1,-,-,-,-,-,-
CC1CC(CCC(=O)NC(=S)Nc2ccc(Cl)cn2)C(=O)O1 (configuration not stated),-,-,-,-,.,-
Cc1ccc2nc(NC(=O)CCCC(=O)O)sc2c1,-,-,-,66,.,-
Cc1ccc(-c2cc3nc4c(c(=O)n3[nH]2)CCCC4)cc1,.,.,-,.,.,.
COCCOCCOCCC(=O)NC1CC2CCC1(C)C2(C)C (configuration not stated),-,-,-,-,50.7,-
Cc1cc(S(=O)(=O)NCC(c2ccccc2)c2ccccc2)ccc1-n1cnnn1,-,-,-,-,23,-

# Assay outcomes from PubChem BioAssay.
